Columns and labels:
[1] = target: Serine/threonine-protein kinase PAK 2 (Homo sapiens) (UniProt Q13177); assay: Inhibition of PAK2 assessed as residual activity at 10 uM
Outline: (§1)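 Panel screen by radioactive kinase assay at a single inhibitor concentration. Score is the percent activity remaining relative to DMSO controls (100%).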

[2] = target: T1, Inhibitor of nuclear factor kappa-B kinase subunit beta (Homo sapiens) (UniProt O14920); assay: Inhibition of IKK-beta assessed as residual activity at 10 uM
T1 sequence (whole entry): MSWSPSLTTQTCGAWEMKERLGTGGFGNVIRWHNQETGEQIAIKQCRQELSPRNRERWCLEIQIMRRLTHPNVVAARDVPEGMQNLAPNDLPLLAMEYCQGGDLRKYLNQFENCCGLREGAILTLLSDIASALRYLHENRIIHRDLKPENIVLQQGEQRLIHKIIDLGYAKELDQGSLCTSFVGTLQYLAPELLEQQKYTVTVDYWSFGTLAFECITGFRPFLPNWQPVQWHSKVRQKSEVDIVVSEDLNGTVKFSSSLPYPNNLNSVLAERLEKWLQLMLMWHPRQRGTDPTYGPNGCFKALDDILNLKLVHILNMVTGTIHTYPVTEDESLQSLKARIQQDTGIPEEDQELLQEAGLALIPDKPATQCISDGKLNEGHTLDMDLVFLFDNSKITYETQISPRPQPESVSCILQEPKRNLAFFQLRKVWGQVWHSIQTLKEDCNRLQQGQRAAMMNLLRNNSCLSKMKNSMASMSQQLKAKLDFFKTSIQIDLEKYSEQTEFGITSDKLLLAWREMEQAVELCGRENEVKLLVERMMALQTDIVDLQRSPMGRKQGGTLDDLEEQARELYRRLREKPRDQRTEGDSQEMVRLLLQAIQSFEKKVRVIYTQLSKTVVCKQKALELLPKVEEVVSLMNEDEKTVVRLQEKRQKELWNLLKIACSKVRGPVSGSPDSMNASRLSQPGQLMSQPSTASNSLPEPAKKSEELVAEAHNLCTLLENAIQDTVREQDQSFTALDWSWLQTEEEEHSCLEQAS
Outline: (§2)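 Kinase panel screen run as a radioactive activity assay at single compound concentration. Score reported as percent activity remaining relative to DMSO controls (100%).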

[3] = target: T2, Dual specificity protein kinase TTK (Homo sapiens) (UniProt P33981); assay: Inhibition of TTK assessed as residual activity at 10 uM; outline: as §1
T2 sequence (whole entry): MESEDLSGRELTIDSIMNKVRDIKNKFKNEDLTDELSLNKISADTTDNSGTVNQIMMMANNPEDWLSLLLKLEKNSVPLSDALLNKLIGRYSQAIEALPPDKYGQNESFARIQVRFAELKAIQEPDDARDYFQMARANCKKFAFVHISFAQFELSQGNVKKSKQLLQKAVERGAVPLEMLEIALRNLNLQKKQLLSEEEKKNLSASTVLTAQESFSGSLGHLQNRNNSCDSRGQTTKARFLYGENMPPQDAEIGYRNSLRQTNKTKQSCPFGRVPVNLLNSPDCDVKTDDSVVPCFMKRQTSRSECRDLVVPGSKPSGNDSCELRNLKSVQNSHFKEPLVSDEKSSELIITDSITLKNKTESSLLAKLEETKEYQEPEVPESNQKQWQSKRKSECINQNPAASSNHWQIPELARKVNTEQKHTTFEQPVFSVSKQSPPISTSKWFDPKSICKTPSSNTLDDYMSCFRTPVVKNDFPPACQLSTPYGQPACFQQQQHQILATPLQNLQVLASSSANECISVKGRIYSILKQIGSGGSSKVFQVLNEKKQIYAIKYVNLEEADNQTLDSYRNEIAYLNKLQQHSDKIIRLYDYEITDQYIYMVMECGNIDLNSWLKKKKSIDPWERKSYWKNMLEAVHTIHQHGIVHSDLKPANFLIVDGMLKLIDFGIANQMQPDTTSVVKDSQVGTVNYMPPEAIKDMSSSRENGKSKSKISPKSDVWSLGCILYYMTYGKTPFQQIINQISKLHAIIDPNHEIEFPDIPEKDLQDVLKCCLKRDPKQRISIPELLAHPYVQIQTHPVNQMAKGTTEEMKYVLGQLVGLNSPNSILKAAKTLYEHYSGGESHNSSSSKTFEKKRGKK

[4] = target: Receptor-interacting serine/threonine-protein kinase 2 (Homo sapiens) (UniProt O43353); assay: Inhibition of RIPK2 assessed as residual activity at 10 uM; outline: as §1
Receptor-interacting serine/threonine-protein kinase 2 (Homo sapiens), sequence (O43353 whole entry): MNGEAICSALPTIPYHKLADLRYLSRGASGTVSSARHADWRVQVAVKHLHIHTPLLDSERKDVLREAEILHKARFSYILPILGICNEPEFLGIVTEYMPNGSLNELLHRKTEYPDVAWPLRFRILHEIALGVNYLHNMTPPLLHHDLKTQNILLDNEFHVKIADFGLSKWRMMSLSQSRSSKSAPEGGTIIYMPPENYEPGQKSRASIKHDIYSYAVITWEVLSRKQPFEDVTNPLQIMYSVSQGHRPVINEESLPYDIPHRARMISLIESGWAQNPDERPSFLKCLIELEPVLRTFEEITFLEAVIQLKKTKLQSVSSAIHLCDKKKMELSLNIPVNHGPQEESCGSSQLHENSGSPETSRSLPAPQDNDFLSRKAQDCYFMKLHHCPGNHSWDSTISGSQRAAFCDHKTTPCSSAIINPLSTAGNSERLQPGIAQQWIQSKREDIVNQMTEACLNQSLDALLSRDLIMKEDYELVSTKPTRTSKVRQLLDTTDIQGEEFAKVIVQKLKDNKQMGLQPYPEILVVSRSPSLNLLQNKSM

[5] = target: T3, Mitogen-activated protein kinase kinase kinase kinase 2 (Homo sapiens) (UniProt Q12851); assay: Inhibition of GCK assessed as residual activity at 10 uM; outline: as §2
T3 sequence (whole entry): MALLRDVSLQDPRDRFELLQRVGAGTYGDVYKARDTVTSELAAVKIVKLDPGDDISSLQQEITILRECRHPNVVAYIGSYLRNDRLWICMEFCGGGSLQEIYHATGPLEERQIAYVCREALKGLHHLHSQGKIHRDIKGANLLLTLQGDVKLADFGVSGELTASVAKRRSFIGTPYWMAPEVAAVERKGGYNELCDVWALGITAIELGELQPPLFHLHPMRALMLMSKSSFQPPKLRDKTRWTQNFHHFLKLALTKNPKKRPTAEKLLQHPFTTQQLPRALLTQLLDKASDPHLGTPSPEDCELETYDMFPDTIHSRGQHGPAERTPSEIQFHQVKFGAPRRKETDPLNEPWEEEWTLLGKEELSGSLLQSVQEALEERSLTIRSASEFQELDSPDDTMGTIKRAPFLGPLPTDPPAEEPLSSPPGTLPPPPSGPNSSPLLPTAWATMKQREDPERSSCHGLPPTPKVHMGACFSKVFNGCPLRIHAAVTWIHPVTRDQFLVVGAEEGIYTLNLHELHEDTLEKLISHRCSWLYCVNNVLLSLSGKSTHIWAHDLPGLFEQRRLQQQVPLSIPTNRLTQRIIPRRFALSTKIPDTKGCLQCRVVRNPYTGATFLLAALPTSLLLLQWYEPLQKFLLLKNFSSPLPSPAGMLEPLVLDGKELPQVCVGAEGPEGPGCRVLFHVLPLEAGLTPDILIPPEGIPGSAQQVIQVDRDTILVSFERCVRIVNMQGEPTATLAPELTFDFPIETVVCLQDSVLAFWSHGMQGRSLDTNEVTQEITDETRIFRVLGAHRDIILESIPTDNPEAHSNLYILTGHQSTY

[6] = target: Ribosomal protein S6 kinase beta-1 (Homo sapiens) (UniProt P23443); assay: Inhibition of S6K1 assessed as residual activity at 10 uM; outline: as §1
Ribosomal protein S6 kinase beta-1 (Homo sapiens), sequence (P23443 whole entry, looked up): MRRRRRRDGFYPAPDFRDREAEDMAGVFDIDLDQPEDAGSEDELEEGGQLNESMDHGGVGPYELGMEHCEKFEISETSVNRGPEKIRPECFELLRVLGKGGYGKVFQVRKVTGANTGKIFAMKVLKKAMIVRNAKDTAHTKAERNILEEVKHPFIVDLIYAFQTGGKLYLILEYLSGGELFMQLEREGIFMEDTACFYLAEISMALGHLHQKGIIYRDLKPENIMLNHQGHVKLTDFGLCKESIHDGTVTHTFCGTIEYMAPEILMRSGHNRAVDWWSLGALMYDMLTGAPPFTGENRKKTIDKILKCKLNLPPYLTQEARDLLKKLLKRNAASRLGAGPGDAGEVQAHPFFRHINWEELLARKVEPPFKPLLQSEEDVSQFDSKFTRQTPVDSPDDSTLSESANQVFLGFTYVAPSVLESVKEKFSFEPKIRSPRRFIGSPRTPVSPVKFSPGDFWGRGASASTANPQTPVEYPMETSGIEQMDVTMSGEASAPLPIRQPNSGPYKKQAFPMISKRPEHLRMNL

[7] = target: Epidermal growth factor receptor (Homo sapiens, UniProt P00533); assay: Inhibition of EGFR by HTRF assay
Epidermal growth factor receptor, sequence (P00533 whole entry): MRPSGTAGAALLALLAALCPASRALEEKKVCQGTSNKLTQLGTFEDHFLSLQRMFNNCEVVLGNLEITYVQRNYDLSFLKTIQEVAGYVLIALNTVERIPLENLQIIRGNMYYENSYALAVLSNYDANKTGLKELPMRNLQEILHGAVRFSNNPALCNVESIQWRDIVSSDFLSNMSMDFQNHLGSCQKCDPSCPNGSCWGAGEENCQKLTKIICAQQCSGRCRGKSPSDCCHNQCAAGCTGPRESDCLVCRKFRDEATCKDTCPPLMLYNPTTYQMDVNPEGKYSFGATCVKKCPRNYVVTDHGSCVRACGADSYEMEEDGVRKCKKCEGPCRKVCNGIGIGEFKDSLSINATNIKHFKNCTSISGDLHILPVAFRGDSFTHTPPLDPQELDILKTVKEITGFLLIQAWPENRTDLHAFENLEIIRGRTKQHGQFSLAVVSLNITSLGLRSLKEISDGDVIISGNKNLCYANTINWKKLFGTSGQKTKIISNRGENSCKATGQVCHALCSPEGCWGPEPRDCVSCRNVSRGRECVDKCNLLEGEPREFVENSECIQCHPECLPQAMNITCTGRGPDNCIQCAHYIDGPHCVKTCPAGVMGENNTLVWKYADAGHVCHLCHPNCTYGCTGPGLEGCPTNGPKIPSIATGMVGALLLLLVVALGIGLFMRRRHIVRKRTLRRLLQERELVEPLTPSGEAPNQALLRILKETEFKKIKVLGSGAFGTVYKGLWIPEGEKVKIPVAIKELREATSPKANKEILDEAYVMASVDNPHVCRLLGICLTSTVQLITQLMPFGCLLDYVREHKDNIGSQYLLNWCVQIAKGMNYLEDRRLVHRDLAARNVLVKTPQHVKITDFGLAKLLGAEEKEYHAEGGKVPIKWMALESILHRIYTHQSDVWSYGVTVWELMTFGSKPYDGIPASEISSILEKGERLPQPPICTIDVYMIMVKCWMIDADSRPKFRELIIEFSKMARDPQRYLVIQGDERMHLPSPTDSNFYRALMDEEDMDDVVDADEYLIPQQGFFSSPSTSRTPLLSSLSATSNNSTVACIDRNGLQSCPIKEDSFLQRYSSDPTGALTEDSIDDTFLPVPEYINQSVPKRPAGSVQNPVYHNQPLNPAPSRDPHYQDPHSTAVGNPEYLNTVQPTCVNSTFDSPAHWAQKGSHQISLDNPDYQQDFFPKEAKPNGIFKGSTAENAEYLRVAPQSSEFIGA

NCI-H2052 = assay: Growth inhibition of human NCI-H2052 cells assessed as ATP level after 96 hrs by CellTiter-Glo assay; format: functional; conditions: NCI-H2052, 96 h

Serine/threonine-protein kinase PAK 2 (Homo sapiens), sequence (Q13177 whole entry): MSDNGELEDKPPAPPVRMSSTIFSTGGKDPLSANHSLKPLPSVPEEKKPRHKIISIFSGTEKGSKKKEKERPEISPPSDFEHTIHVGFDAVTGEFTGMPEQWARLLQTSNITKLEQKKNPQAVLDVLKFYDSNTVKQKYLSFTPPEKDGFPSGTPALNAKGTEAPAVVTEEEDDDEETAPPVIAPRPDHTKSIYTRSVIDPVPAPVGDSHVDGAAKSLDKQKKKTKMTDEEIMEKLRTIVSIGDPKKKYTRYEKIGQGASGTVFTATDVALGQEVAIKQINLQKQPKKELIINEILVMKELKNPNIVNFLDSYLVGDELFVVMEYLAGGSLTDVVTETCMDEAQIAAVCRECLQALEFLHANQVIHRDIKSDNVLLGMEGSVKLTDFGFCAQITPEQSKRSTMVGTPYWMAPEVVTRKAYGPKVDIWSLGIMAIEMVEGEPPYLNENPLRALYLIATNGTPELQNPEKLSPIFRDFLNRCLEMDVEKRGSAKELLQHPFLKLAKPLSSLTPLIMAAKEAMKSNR

Activity [1] | Activity [2] | Activity [3] | Activity [4] | Activity [5] | Activity [6] | IC50 [7] | GI50 (NCI-H2052) | SMILES
80% | 84% | 96% | 82% | 80% | 84% |  |  | CN(C)CCCC(=O)Nc1ccc2c(C#N)cnc(Nc3cccc(Br)c3)c2c1
81% | 79% | 74% | 79% | 84% | 71% | 150 nM | 21600 nM | CN(C)C/C=C/C(=O)Nc1ccc2c(C#N)cnc(Nc3cccc(Br)c3)c2c1
90% | 88% | 81% | 66% | 84% | 82% | 1300 nM |  | CN1CCN(CCC(=O)Nc2ccc3c(C#N)cnc(Nc4cccc(Br)c4)c3c2)CC1
